# In ChEMBL document CHEMBL1131508, “Spiro[1H-indene-1,4'-piperidine] derivatives as potent and selective non-peptide human somatostatin receptor subtype 2 (sst2) agonists” (J Med Chem, 1998):
# Tests used:
# Type in all cases: cell-based
# [1] = molecular target: Somatostatin receptor type 4 (Homo sapiens, UniProt P31391); experiment: Binding affinity towards human sst4 receptor expressed in CHO-K1 cells
# Procedure, shortened: (§1)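 Competitive radioligand binding. Each point was run in triplicate, and each compound was tested in at least two separate experiments.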
# [2] = molecular target: Somatostatin receptor type 3 (Homo sapiens, UniProt P32745); experiment: Binding affinity towards human sst3 receptor expressed in CHO-K1 cells; procedure, shortened: as §1
# [3] = molecular target: Somatostatin receptor type 5 (Homo sapiens, UniProt P35346); experiment: Binding affinity towards human sst5 receptor expressed in CHO-K1 cells
# Procedure, shortened: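 Radioligand was labelled SRIF28. Points were run in triplicate, with at least two independent experiments per compound.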
# [4] = molecular target: Somatostatin receptor type 1 (Homo sapiens, UniProt P30872); experiment: Binding affinity towards human sst1 receptor expressed in CHO-K1 cells; procedure, shortened: as §1
# [5] = molecular target: Somatostatin receptor type 2 (Homo sapiens, UniProt P30874); experiment: Binding affinity towards human sst2 receptor expressed in CHO-K1 cells; procedure, shortened: as §1
# Sequence of Somatostatin receptor type 2 (P30874 whole entry): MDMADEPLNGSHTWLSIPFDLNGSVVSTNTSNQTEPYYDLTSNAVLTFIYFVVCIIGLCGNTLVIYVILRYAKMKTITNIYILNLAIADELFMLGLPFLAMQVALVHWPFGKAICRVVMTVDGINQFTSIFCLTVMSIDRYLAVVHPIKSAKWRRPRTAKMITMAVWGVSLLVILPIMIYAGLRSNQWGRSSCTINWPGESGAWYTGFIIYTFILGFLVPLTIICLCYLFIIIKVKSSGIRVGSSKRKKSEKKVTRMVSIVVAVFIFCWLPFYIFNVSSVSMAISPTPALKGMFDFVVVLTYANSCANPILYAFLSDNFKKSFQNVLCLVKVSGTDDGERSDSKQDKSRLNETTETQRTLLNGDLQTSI
# Sequence of Somatostatin receptor type 5 (P35346 whole entry): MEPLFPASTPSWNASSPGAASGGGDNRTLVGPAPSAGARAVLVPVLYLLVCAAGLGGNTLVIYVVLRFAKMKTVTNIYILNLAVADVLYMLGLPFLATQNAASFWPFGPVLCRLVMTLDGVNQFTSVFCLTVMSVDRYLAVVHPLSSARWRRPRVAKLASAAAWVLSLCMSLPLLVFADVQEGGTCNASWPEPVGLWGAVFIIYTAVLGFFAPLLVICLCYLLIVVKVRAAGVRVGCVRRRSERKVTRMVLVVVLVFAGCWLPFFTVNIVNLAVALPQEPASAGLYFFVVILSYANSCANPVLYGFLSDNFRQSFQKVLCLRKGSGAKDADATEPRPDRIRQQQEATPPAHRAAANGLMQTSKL
# Sequence of Somatostatin receptor type 3 (P32745 whole entry): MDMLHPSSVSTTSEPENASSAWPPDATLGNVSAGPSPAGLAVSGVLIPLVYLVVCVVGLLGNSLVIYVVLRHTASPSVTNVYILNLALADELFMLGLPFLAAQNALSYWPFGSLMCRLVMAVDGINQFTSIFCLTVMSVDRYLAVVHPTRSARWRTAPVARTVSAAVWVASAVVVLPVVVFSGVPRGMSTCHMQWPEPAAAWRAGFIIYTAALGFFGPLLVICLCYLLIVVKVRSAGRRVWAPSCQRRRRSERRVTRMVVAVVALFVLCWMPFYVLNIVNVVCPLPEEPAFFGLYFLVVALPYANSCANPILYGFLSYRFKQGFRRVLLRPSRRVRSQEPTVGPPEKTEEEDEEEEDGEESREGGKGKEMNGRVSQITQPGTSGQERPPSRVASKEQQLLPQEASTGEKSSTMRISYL
# Sequence of Somatostatin receptor type 1 (P30872 whole entry): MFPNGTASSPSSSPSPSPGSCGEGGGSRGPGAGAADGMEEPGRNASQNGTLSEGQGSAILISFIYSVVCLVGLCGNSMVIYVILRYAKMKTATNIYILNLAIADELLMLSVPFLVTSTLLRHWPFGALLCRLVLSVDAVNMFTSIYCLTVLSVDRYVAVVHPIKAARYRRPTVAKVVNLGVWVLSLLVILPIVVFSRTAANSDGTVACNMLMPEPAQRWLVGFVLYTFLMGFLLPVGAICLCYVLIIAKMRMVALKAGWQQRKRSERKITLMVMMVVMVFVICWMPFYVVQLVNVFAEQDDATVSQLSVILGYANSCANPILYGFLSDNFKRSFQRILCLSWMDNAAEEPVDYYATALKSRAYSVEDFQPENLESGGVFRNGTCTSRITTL
# Sequence of Somatostatin receptor type 4 (P31391 whole entry): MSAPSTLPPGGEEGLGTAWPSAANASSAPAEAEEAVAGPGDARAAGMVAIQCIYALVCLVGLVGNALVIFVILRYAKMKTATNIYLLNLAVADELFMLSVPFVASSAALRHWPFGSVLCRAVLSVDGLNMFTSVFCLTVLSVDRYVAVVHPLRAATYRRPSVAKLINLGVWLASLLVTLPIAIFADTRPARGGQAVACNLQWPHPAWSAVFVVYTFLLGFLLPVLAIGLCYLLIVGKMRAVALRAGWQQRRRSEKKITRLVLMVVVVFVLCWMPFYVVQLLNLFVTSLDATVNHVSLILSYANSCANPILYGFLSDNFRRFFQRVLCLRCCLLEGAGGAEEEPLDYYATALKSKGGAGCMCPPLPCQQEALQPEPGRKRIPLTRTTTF
Ki [1],Ki [2],Ki [3],Ki [4],Ki [5],Structure (SMILES)
> 10000 nM,5690 nM,> 10000 nM,4260 nM,–,NCCCCNC(=O)C(Cc1c[nH]c2ccccc12)NC(=O)N1CCC2(C=Cc3ccccc32)CC1 (centres undefined)
–,–,–,–,53 nM,NCCCCC(NC(=O)[C@@H](Cc1c[nH]c2ccccc12)NC(=O)N1CCC2(C=Cc3ccccc32)CC1)C(N)=O (some centres undefined)
–,–,–,–,815 nM,NCCCNC(=O)[C@H](Cc1c[nH]c2ccccc12)NC(=O)N1CCC2(C=Cc3ccccc32)CC1
2480 nM,3610 nM,5020 nM,537 nM,4 nM,NCC1CCCC(CNC(=O)[C@H](Cc2c[nH]c3ccccc23)NC(=O)N2CCC3(C=Cc4ccccc43)CC2)C1 (some centres undefined)
–,–,–,–,225 nM,NCCCCCCNC(=O)[C@H](Cc1c[nH]c2ccccc12)NC(=O)N1CCC2(C=Cc3ccccc32)CC1
2180 nM,3690 nM,3320 nM,2430 nM,20 nM,NC[C@H]1CCC[C@@H](CNC(=O)[C@H](Cc2c[nH]c3ccccc23)NC(=O)N2CCC3(C=Cc4ccccc43)CC2)C1
6840 nM,2570 nM,> 10000 nM,5380 nM,46 nM,NCCCCCNC(=O)[C@@H](Cc1c[nH]c2ccccc12)NC(=O)N1CCC2(C=Cc3ccccc32)CC1
–,–,–,–,1110 nM,NCCCCC(NC(=O)[C@H](Cc1c[nH]c2ccccc12)NC(=O)N1CCC2(C=Cc3ccccc32)CC1)C(=O)O (some centres undefined)
–,–,–,–,0.5 nM,C[C@@H](O)[C@@H]1NC(=O)[C@H](Cc2ccccc2)NC(=O)[C@@H]2CCCN2C(=O)[C@H](Cc2ccc(O)cc2)NC(=O)[C@@H](Cc2c[nH]c3ccccc23)NC(=O)[C@H](CCCCN)NC1=O (stereo in doubt)
2000 nM,2950 nM,4470 nM,1740 nM,1.6 nM,NC[C@@H]1CCC[C@H](CNC(=O)[C@H](Cc2c[nH]c3ccccc23)NC(=O)N2CCC3(C=Cc4ccccc43)CC2)C1
